# High-throughput results: PubChem BioAssay, several laboratories
# This is a sample that favours compounds with a hit; in the whole collection about 3.1% have one here.
# Hsp70 act: Hsp70 transcriptional activation, primary screen | AID 1203 | activation, % at 10 µM | HeLa Hsp70 promoter luciferase reporter, luminescence; scaled: vehicle 0, proteasome-inhibitor control 100% | 200,000 tested, 0.04% active;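 active means activation above the mean across all tested compounds plus 3 SD, cutoff set per campaign, cut at about 5.5% in these data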;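 further: 100% = MG132 at 30 µM as the positive control and 0% = DMSO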
# HSF1 inhib: HSF1 inhibition | NIH3T3-HGL HSE-luciferase, MG132-induced, luminescence 8 h; stronger effect = lower value | activity change, negative = inhibition, % at 7.5 µM (by protocol) | 300,000 tested, 0.77% active;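 active means more than half of replicate wells show activity change below -50%, luminescence cut by over half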;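 further: luciferase reports HSF-1 transcriptional activity via heat shock element; 0% = median of DMSO wells and -100% = zero luminescence signal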
# HKDC1 inhibitor: blocks human hexokinase HKDC1 activity. 340,000 tested, 0.16% active. inhibition, % at 20 µM. recombinant HKDC1, G6PDH/diaphorase resazurin coupled fluorescence;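 active means inhibition above about 35% when tested at 20 µM, limit read from the data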;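 further: plate controls were DMSO wells with enzyme for no effect and DMSO wells lacking enzyme for full effect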
# Target sequence (Q2TB90 whole entry, looked up): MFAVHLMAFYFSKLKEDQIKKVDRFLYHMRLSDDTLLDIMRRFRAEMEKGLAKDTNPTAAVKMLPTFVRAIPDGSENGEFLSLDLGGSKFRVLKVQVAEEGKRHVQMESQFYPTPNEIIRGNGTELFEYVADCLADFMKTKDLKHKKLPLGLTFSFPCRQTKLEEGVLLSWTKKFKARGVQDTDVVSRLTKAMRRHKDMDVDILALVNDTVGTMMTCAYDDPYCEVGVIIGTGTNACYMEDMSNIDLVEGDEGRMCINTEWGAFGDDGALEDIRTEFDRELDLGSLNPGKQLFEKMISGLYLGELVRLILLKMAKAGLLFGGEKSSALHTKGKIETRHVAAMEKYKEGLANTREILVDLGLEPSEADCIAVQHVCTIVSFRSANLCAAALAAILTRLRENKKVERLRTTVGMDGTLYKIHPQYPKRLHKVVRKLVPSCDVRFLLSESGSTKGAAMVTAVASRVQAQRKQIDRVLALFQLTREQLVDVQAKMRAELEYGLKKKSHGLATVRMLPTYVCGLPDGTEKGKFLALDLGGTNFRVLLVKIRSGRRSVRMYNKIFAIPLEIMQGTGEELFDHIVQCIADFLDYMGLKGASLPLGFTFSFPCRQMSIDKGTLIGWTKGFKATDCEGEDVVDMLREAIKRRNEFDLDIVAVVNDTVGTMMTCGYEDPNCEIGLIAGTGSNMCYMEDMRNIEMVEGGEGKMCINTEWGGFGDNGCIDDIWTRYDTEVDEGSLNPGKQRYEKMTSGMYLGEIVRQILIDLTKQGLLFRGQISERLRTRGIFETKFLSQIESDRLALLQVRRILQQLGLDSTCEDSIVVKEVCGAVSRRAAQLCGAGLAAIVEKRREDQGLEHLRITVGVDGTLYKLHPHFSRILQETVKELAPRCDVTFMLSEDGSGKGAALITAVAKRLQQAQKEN
#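 Test system: Recombinant HKDC1 (HK5) hexokinase enzyme, produced in-house | Input: HKDC1 at 5 µg/mL | Buffer or medium: Tris pH 8.0 buffer with MgCl2, Tween-20, BSA, BME | Schedule: 90 min reaction incubation at room temperature, dark | Technique: Resazurin-to-resorufin fluorescence via G6PDH and diaphorase coupling, 525/613 nm | Controls: DMSO wells with and without enzyme mix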
# TbHK1 inh: T. brucei hexokinase 1 inhibition. recombinant TbHK1, G6PDH-coupled NADH A340. inhibition, % at 10 µM. 220,000 tested, 0.11% active. AID 1430;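 active means inhibition of 50% or more in the single-dose primary screen; inactive means inhibition below 50%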
# HSP90 inh: inhibitors of HSP90 luciferase refolding in rabbit reticulocyte lysate | luciferase refolding luminescence, 3 h | inhibition, % at 5.6 µM | 290,000 tested, 0.91% active;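 active means inhibition above the screen-wide mean plus 3 SD, computed separately per campaign, cut at about 16% in these data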;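 further: 0% = DMSO wells and 100% = 60 µM geldanamycin wells; inhibitors lower the luminescence because luciferase stays unfolded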
# HSF-1 act: increases HSF-1 driven luciferase reporter signal. NIH3T3-HGL HSF-1 luciferase reporter, MG132, 8 h; 100% = twice DMSO control signal. activation, % at 9 µM. 300,000 tested, 1.7% active. AID 504408;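 active means mean replicate activation of at least 50% with a set share of replicates each reaching 50%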;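 further: 0% = median of the neutral control wells and 100% = twice that signal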
# The depositor's hits bear a star; x = no result given.
SMILES,Hsp70 act,HSF1 inhib,HKDC1 inhibitor,TbHK1 inh,HSP90 inh,HSF-1 act
CCOc1ccc(NC(=O)c2cc3ccccc3cc2OC)cc1,x,22.4,-1.0,x,1.2,74.7*
O=C1C=C(Nc2ccccc2O)c2ccccc2C1=O,0.1,58.5,23.6,-8.1,4.1,83.9*
CCN(CC(=O)Nc1ccccc1OC)C(=O)CSCC(=O)Nc1cccc(C)c1,x,x,-9.1,x,x,x
CN1CCC(=NNc2ccc(S(=O)(=O)N3CCOCC3)cc2[N+](=O)[O-])CC1,-0.1,46.7,-2.5,-3.8,-3.1,98.0*
C=C1C(=O)C2=CC1CCC(=O)C1(C)CCC(OC(C)=O)C(C)(C)C1CC2O (configuration not stated),x,88.5*,0.9,x,x,88.5*
CC1CCCCC1NC(=O)COC(=O)c1ccc2c(c1)NC(=O)CS2 (configuration not stated),x,x,-1.0,x,x,x
O=C(CN1C(=O)/C(=C\c2ccccc2Cl)Sc2ccccc21)NCCCN1CCOCC1,x,15.8,-1.6,x,-2.3,18.8
Cc1cccc(N2CCN(C(=O)c3cccc(S(=O)(=O)N4CCOCC4)c3)CC2)c1C,x,x,-0.7,x,x,x
Cn1c(NCc2ccc(Cl)cc2)nc2ccccc21,0.6,36.5,-5.3,-1.4,-2.5,54.2*
O=C(Cc1coc2cc(O)ccc12)NNC(=O)c1ccc(Br)s1,x,x,0.9,x,x,x
CCN(CC)CCC=C(c1cccs1)c1cccs1,x,x,1.8,x,x,x
Cc1[nH]c2ccccc2c1C(=O)/C=C/c1ccccc1,0.6,39.4,1.6,-4.9,-6.8,70.3*
CCS(=O)(=O)CCSc1nc2ccccc2s1,-0.1,-1.8,9.2,-6.9,4.4,0.8
N#CCCN(Cc1ccccc1)C(=O)c1nccnc1C(=O)O,x,0.6,-0.7,x,-6.0,4.1
O=C1c2ccccc2C(=O)N1CCC(=O)N1CCCc2ccccc21,0.1,22.4,-4.5,3.2,2.4,58.0*
CC1Cc2nc(SCC(=O)Nc3ccc4c(c3)OCO4)n(Cc3ccccc3)c(=O)c2S1 (configuration not stated),0.0,54.9,12.1,-6.9,-4.1,78.4*
COCCN(C(=O)c1ccc(OC2CCN(S(=O)(=O)N(C)C)CC2)cc1)C(C)C,x,6.5,-3.8,x,2.3,9.1
Cc1ccc(S(=O)(=O)N(C)C)cc1NC(=O)C(C)OC(=O)c1ccc2c(=O)n3c(nc2c1)CCC3 (configuration not stated),x,x,-4.4,x,x,x
Cc1cccc2c1N(CCCOc1ccccc1)C(=O)C2=O,-0.2,-4.0,19.2,-4.4,0.1,-3.4
Cc1occc1C(=O)/C(C#N)=C/c1ccc(O)c(Br)c1,x,-6.2,4.1,x,-0.4,3.5
Cc1ccc(S(=O)(=O)N2CCN(C(=O)CSc3ccc(Cl)cc3)CC2)cc1,x,26.2,-1.7,x,-1.9,74.5*
Cc1ccc(OCCn2c(=O)n(C)c3ccccc32)cc1,-0.1,28.2,-10.2,-3.3,-0.8,58.8*
Nc1cc(N)nc(SCC(=O)Nc2ccc(Br)cc2Cl)n1,x,44.3,-6.0,x,x,61.6*
CC1=NN(c2cccc(C(=O)O)c2)C(=O)/C1=C\C=C/c1ccccc1,0.2,73.7,11.3,-3.9,-2.1,99.9*
Nc1nc(N2CCCCC2)nc2ccccc12,0.1,4.6,-7.9,-0.6,-2.2,30.2
SMILES,Hsp70 act,HSF1 inhib,HKDC1 inhibitor,TbHK1 inh,HSP90 inh,HSF-1 act
COc1ccc(/C=N/NC(=O)c2ccncc2)c(C(=O)O)c1OC,x,-1.4,-2.5,-57.0,0.1,-4.2
N/C(=N\OC(=O)COc1ccc(Cl)cc1Cl)c1ccccn1,-0.1,28.4,-4.3,-7.2,12.8,73.7*
C#CCOCCOCCOCCNc1nc(N2CCN(C(=O)[C@H](CCCCN)n3cc([C@@H](N)[C@H](C)CC)nn3)CC2)nc(N2CCN(C(=O)[C@H](CCC(=O)O)n3cc([C@@H](N)CCSC)nn3)CC2)n1,x,x,-4.8,x,x,x
Cc1cccc(-c2oc3ccc(-c4ccc5c(c4)OCO5)cc3c2C(=O)OCc2ccc(O)cc2)c1,x,-2.4,-4.8,x,4.1,23.9
Oc1nc(Nc2ccccc2)sc1/C=C1\C=Nc2ccccc21,x,74.2,22.5,-13.7,5.2,101.1*
CC(C)(C)NC(=O)NC(=O)CSc1ccc(S(=O)(=O)N2CCCCC2)cn1,x,x,-5.8,x,x,x
CCN(Cc1ccccc1)S(=O)(=O)c1ccc(C(=O)N(CCCN(C)C)c2nc3c(C)c(C)ccc3s2)cc1,x,18.1,-2.8,x,x,37.3
CC(C)CN(C(=O)COC(=O)c1ccccc1NCc1ccco1)c1c(N)n(Cc2ccccc2)c(=O)[nH]c1=O,x,-7.6,3.8,x,x,-5.1
CC(C)(C)c1cc[n+](C2=C([O-])c3ccccc3C(=O)/C2=N\S(=O)(=O)c2ccccc2)cc1,x,-24.7,5.3,-11.9,16.3*,-32.3
O=c1c(-c2nc3ccccc3s2)cccn1Cc1ccc(Cl)cc1,0.4,72.2,10.7,-5.9,-1.4,88.5*
Cc1[nH]c2ccccc2c1C(=O)/C=C/c1ccccc1Cl,-0.4,83.7,-4.0,-0.3,-9.2,113.0*
CC(C)[C@H](NS(=O)(=O)c1cccc(C(F)(F)F)c1)C(=O)OCC(=O)NC(=O)NCc1ccco1,x,x,6.7,x,x,x
CCc1ccc(Nc2nnc(SCC(=O)Nc3cccc(S(=O)(=O)NC4=NCCCCC4)c3)s2)cc1,-0.5,26.0,-2.6,13.1,6.0,54.6*
O=S1(=O)NC(=NCC(c2ccco2)N2CCCCC2)c2ccccc21 (configuration not stated),x,37.6,-5.0,-6.0,-0.5,84.7*
O=C(Cn1nnc2ccccc21)NNC(=S)NC1CCCCC1,-0.3,-65.5*,-3.6,4.4,-2.7,-73.0
Oc1ccccc1N=Nc1nc(-c2ccccc2)c(-c2ccccc2)[nH]1,-0.6,54.3,-13.4,1.7,-0.5,71.4*
O=C(Cc1ccc(Br)cc1)N1CCc2ccccc2C1,x,69.4,-5.3,x,-7.8,98.4*
COc1cc(NC(=O)c2ccco2)ccc1NC(=O)c1ccccc1Cl,-0.2,3.8,2.0,-5.5,-1.7,0.4
NC(=O)c1nsc(C(=O)N(c2ccc3c(c2)OCCO3)C(C(=O)NCC2CCCO2)c2ccc(F)cc2)c1N (configuration not stated),x,-53.7*,0.5,x,7.4,-53.5
Cc1ccc(NC2=NC3(CCCC3)N=C(N)N2)c(C)c1,0.5,66.1,-3.6,4.6,3.3,82.6*
CCn1c(CC(C)C)n[nH]c1=S,-0.2,24.6,-7.8,-2.2,4.4,58.9*
Cc1c(C(=O)OCC2CCCO2)[nH]c2c1C(=O)CC(c1ccco1)C2 (configuration not stated),-0.2,18.2,14.4,10.0,-3.3,56.6*
Cc1cc(C)cc(N(C(=O)c2snc(C(N)=O)c2N)C(C(=O)NCC2CCCO2)c2cccs2)c1 (configuration not stated),0.2,3.6,-1.1,-17.3,3.8,-4.0
CCOc1ccc(C(=O)NC2CC(=O)N(c3ccc4c(c3)OCCO4)C2)cc1 (configuration not stated),x,-0.1,-3.2,x,x,13.8
Cc1nn(CC(=O)Nc2ccccc2C(F)(F)F)c(=O)c2cccn12,x,2.4,-4.3,x,1.1,11.3
COc1ccc(CNC(=O)CN(Cc2ccco2)C(=O)CCC(=O)Nc2ccccn2)cc1,x,-11.2,-1.9,x,-0.4,14.1
CCCCOc1ccc(C2C(=O)N(C3CCCCC3)CC(=O)N2CC2CCCO2)cc1 (configuration not stated),0.4,-54.1*,16.6,-4.3,1.1,-63.1
